How the values were obtained:
[1] = test system: SMAD2/3, NFATc3, ERK1/2, JNK, PKG/VASP in T2D rat hearts; format: in vivo; conditions: for cardiac cGMP-dependent pathway PKG/VASP (VASP phosphorylation): western blot, T2D lowered VASP phosphorylation by ≈60%
In short: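 Ventricles came from diabetic rats after 6 weeks of peptide infusion (2 pmol·kg−1·min−1) or sacubitril in drinking water (18 mg·kg−1·day−1). Tissue was lysed in RIPA with protease and phosphatase inhibitors and protein assayed by Bradford. Western blots: 12% SDS-PAGE, PVDF, 5% BSA block, primaries overnight at 4°C, GAPDH reference, three blots per condition. Antibody arrays: 5 µg protein dot-blotted onto PVDF, then probed with GAPDH as internal control.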

[2] = test system: high-fat/streptozotocin-induced Type 2 diabetic (T2D) rats; assay: Blood glucose and physiological parameters; format: in vivo, rat; conditions: for food intake / urine output / water intake / body weight: T2D animals, Supplementary Figures S1 and S2; for food intake / urine output / water intake: 24 h metabolic cages; for fasting plasma glucose at Week 6: first set, untreated T2D rose further to ≈500 mg·dL−1 at Week 6
In short: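 Male Wistar rats, 12 months old, 450 ± 25 g. Type 2 diabetes induced by a 60% kcal lard diet for 4 weeks, then three i.p. STZ doses of 40 mg·kg−1 (citrate, pH 4.5) on consecutive days; shams received citrate. Tail glucose was read by glucometer in conscious restrained rats after a 12-h fast. Treatment ran 6 weeks; rats were held singly in metabolic cages for 24 h before the end.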

[3] = test system: ANP/cGMP concentrations in T2D rats; assay: Cardiac and plasma ANP/cGMP measurement by ELISA; format: in vivo, rat; conditions: for increase in cardiac cGMP levels vs. T2D: acetylated samples, T2D tended to decrease ≈50%, n = 4-6; for increase in ANP plasma concentration: non-significant for MANP, P = 0.0967
neprilysin (NEP) = conditions: cited from earlier work
[4] = test system: cultured rat cardiac fibroblasts; assay: Western blots of SMAD2/3 and PKG/VASP in high-glucose-treated fibroblasts; format: cell-based; conditions: high glucose 24 h with 100 pM peptide, western blot; for decrease in SMAD2 phosphorylation levels: n = 3; for activation of PKG/VASP pathway (VASP phosphorylation at serine 239): n = 5
In short: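 Day-5 cultures of rat ventricular fibroblasts were given high glucose for 24 h, with or without peptide at 100 pM. Cells were lysed in RIPA with protease and phosphatase inhibitors, and proteins were separated by 12% SDS-PAGE and blotted to PVDF. Membranes were blocked in 5% BSA and probed overnight at 4°C, with GAPDH as housekeeper. Blots came from three or five independent cultures.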

[5] = test system: cultured rat cardiac fibroblasts; assay: Sircol collagen secretion assay on cell supernatants; format: cell-based; conditions: 100 pM, 24 h, n = 6 independent cultures
In short: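 Rat ventricular fibroblasts, isolated by collagenase digestion, were adhesion-selected and cultured 5 days in DMEM with 10% FBS. They were then exposed to peptide at 100 pM for 24 h. Culture supernatants were used directly in the Sircol dye-binding assay, with pellets rinsed and dissolved in alkali reagent; collagen was read against standards. Six independent cultures were run.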

mongrel dogs = mongrel dogs following peptide administration; cited from earlier work
[6] = test system: myocardial fibrosis in T2D rat hearts; assay: Myocardial fibrosis histology and immunofluorescence; format: in vivo; conditions: first set, 2 pmol·kg−1·min−1 s.c., 6 weeks; for decrease in WGA staining (extracellular matrix): n = 5-6; for decrease in Masson's trichrome staining: n = 6
[7] = test system: cultured rat cardiac fibroblasts; assay: MTT proliferation assay; format: cell-based; conditions: 100 pM, 24 h, n = 6 independent cultures
In short: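 Ventricular fibroblasts came from normal Wistar rats by collagenase type V digestion and differential centrifugation, then were selected by 2-h adhesion in DMEM with 10% heat-inactivated FBS. On day 5 of culture, cells were exposed to peptide at 100 pM for 24 h. MTT (0.5 mg·mL−1 in Tyrode) was added for 1 h at 37°C and formazan dissolved in DMSO for absorbance reading. Six independent cultures were run.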

[8] = target: insulin-degrading enzyme (IDE); conditions: relative to ANP; cited from earlier work
[9] = regulated by clearance receptor (NPR-C) and peptidases; cited from earlier work
[10] = test system: cardiac collagen in T2D rat hearts; format: in vivo; conditions: first set; Sircol assay; 2 pmol·kg−1·min−1 s.c., 6 weeks; n = 5-6
In short: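 Ventricular tissue came from diabetic rats after 6 weeks of pump-delivered peptide at 2 pmol·kg−1·min−1. Tissue was homogenized in acid-pepsin and reacted with Sircol dye. Collagen-dye pellets were spun down, rinsed with acetic acid and dissolved in alkali reagent. Soluble collagen was read as absorbance at 550 nm against standards.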

[11] = first set, ELISA on ventricular tissue, 2 pmol·kg−1·min−1 s.c., 6 weeks, n = 6

Row | Molecule | food intake [2] | urine output [2] | water intake [2] | body weight [2] | increase in cardiac ANP levels vs. T2D ([3]; second set, ELISA, n = 5-7) | decrease in SMAD2 phosphorylation levels [4] | activation of PKG/VASP pathway (VASP phosphorylation at serine 239) [4] | cardiac cGMP-dependent pathway PKG/VASP (VASP phosphorylation) ([1]; first set, n = 3) | fasting plasma glucose at Week 6 ([2]; T2D rats) | increase in cardiac ANP levels vs. T2D [3, 11] | increase in cardiac cGMP levels vs. T2D ([3]; first set, ELISA) | increase in ANP plasma concentration ([3]; first set, ELISA, n = 6) | decrease in collagen secretion [5] | increase in plasma ANP (mongrel dogs) [fold] | increase in plasma cGMP (mongrel dogs) [fold] | decrease in WGA staining (extracellular matrix) [6] | decrease in Masson's trichrome staining [6] | decrease in fibroblast proliferation [7] | half-life [9] [min] | other results
1 | CCOC(=O)[C@H](C)C[C@@H](Cc1ccc(-c2ccccc2)cc1)NC(=O)CCC(=O)O [SACU, Sacubitril sodium] | reduced | reduced | reduced | without affecting the body weight | ≈ 50% |  |  |  |  |  |  |  |  |  |  |  |  |  |  | level of ERK1/2 phosphorylation relative to GAPDH ([1]; second set, antibody array, n = 4): decreased; metabolic profile (blood glucose) ([2]; second set, T2D rats, SACU 18 mg·kg−1·day−1 in drinking water): same metabolic profiles as their counterparts
2 | M-atrial natriuretic peptide [MANP] | reduced | reduced | reduced | without affecting the body weight |  | ≈ 55% | ≈ 2.3 fold | restored this pathway | remained unchanged | ≈ 2 fold | ≈ 5 fold | ≈ 20% | ≈ 30% | ~1.5 | ~1.5 | ≈ 75% | ≈ 80% | ≈ 20% |  | resistance to NEP degradation (neprilysin (NEP)): resistant to NEP degradation; cardiac NFATc3 activation (phosphorylated inactivated protein levels) ([1]; first set, antibody array vs T2D controls, n = 4): significantly reduced NFATc3 activation; cardiac ERK1/2 activation (pERK/ERK) ([1]; first set, antibody array, T2D hearts, n = 4): markedly attenuated; lower SMAD3 phosphorylation levels compared with T2D animals ([1]; first set, cardiac tissue western blot, 2 pmol·kg−1·min−1 s.c., 6 weeks, n = 3): ≈ 55%; IC50 with insulin-degrading enzyme (IDE), higher than ANP [8]: 30 fold
3 | brain natriuretic peptide [BNP] |  |  |  |  |  |  |  |  |  |  |  |  |  |  |  |  |  |  | 20 | 
4 | atrial natriuretic peptide [ANP] | reduced | reduced | reduced | without affecting the body weight | no noticeable effect | ≈ 55% | ≈ 2.3 fold | restored this pathway | remained unchanged | no noticeable effect | attenuated | no noticeable effect | ≈ 30% | ~1.5 | ~1.5 | ≈ 50% | ≈ 50% | ≈ 20% | 3 | plasma ANP levels ([3]; second set, ELISA, n = 5-7): no noticeable effect; increase in cardiac soluble collagen [10]: ≈ 25%

From paper PMC11977460 (European Heart Journal Open, 2025)
